By IC50 is commonly meant the concentration needed to halve the response being measured. A lower IC50 goes with inhibition by little substance.

The source of these data is ChEMBL document CHEMBL1128337, “Synthesis and cytotoxic activity of 6-vinyl- and 6-ethynyluridine and 8-vinyl-and 8-ethynyladenosine” (J Med Chem, 1995).

Holding throughout (format): functional, cell-based
The subject of one experiment is MT4. In words: Compound was tested for the inhibition of human T-lymphoblast MT-4 cell proliferation. Put shortly:
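MT-4 cells grown in RPMI-1640 with 10% fetal calf serum, 2 mM L-glutamine, 0.075% NaHCO3. Seeded at 6.25 × 10⁴ cells/well with varying compound concentrations and cultured 120 h at 37 °C, humidified CO2 atmosphere. Viable cells counted by trypan blue staining under microscope. IC50 = concentration reducing viable cell number by 50%. Means of at least two or three independent experiments.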

In a further experiment the test system is FM3A. The experiment is described as follows: Compound was tested for the inhibition of murine mammary carcinoma FM3A cell proliferation. To be noted: Mus musculus. Put shortly: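 FM3A cells in Eagle's minimal essential medium with 10% fetal calf serum, 2 mM L-glutamine, 0.075% NaHCO3. Seeded 5 × 10⁴ cells/well (200 μL) with varying compound concentrations and incubated 48 h at 37 °C, humidified CO2 atmosphere. Cell number from Coulter counter. IC50 = concentration reducing viable cells by 50%.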

Another experiment deals with L1210. In words: Compound was tested for the inhibition of murine leukemia L1210 cell proliferation. To be noted: Mus musculus. An outline of the steps:
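L1210 cells maintained in Eagle's minimal essential medium with 10% fetal calf serum, 2 mM L-glutamine, 0.075% NaHCO3. Exposed to varying compound concentrations at 5 × 10⁴ cells/well (200 μL) and grown 48 h at 37 °C, humidified CO2 atmosphere. Counted with Coulter counter. IC50 = concentration reducing viable cells by 50%. Means of at least two or three independent experiments.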

A further experiment deals with MOLT-4F. In words: Compound was tested for the inhibition of human T-lymphoblast Molt/4F cell proliferation. An outline of the steps: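 Molt/4F cells in RPMI-1640 with 10% fetal calf serum, 2 mM L-glutamine, 0.075% NaHCO3. Plated at 6.25 × 10⁴ cells/well across varying compound concentrations and grown 72 h at 37 °C, humidified CO2 atmosphere. Cells counted with Coulter counter. IC50 = concentration reducing viable cell number by 50%. Means of at least two or three independent experiments.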

Regarding `C#Cc1cc(=O)[nH]c(=O)n1C1O[C@H](CO)[C@@H](O)[C@H]1O` (stereo partly specified), the IC50 was 286 µM in the experiment on MT4, over 372 µM with FM3A, over 372 µM in the experiment on L1210 and over 372 µM in the experiment on MOLT-4F.

As to `C=Cc1nc2c(N)ncnc2n1[C@@H]1O[C@H](CO)[C@@H](O)[C@H]1O`, the IC50 is 15 µM with MT4, 145 µM in the experiment on FM3A, 190 µM in the experiment with L1210 and 6.5 µM in the experiment on MOLT-4F.

For `C#Cc1nc2c(N)ncnc2n1[C@@H]1O[C@H](CO)[C@@H](O)[C@H]1O`, the IC50 with MT4 came out at 22 µM; in the experiment with FM3A it was 27 µM; in the experiment with L1210 it was 54 µM; in the experiment with MOLT-4F, 25 µM.

Consider `C=Cc1cc(=O)[nH]c(=O)n1C1O[C@H](CO)[C@@H](O)[C@H]1O` (stereo partly specified), for which the half-inhibitory concentration (IC50) was determined as 11 µM in the experiment on MT4, 24 µM in the experiment with FM3A, 21 µM in the experiment with L1210 and 14 µM in the experiment with MOLT-4F.
